Here are results for three compounds from publication PMC8965017 (International Journal of Nanomedicine, 2022).

The subject of data set [1] is MDA-MB-231 cells. Briefly: In vitro cytotoxicity, MTT assay. It counts as cell-based, human. Conditions: 5-100 μM, 24 and 48 h. An outline of the steps: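 MDA-MB-231 cells were seeded at 1×10^4 cells/well for 24 h. Medium was then replaced with single drugs, their combination or the nanoparticle formulation at 5, 10, 20, 50, 75 and 100 μM. After 24 or 48 h, MTT was added for 4 h and absorbance was read at 490 nm. Survival was calculated from blank, treated and control OD; mean ± SD, n = 3.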
(Tetrazolium assays rely on reduction of a dye to a coloured formazan, in cell work by metabolically active cells.)

Data set [2] relates to MDA-MB-231 cells. Briefly: Calcein-AM/PI staining. The data set is classed as cell-based, human. Conditions: DAS concentration 10 µM, 24 h. An outline of the steps:
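MDA-MB-231 cells (RPMI-1640, 10% FBS, 1% penicillin-streptomycin; 37°C, 5% CO2) were seeded at 1×10^4 cells/well and grown overnight. They were then exposed for 24 h to free drugs, their combination or the nanoparticle formulation at a DAS concentration of 10 µM. Cells were stained with calcein-AM/PI at 37°C for 30 min and imaged by fluorescence microscopy.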

Another data set is described as follows: In vivo safety. Also noted: species or system BALB/c nude mice. The note with it: after treatment. An outline of the steps: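 At the end of treatment, blood from the MDA-MB-231 xenograft-bearing nude mice was assayed for serum AST, ALT, AKP, BUN and creatinine. Major organs (heart, liver, spleen, lung, kidney) were taken for HE staining. Mean ± SD, n = 3.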

In data set [3] the test system is MDA-MB-231 cells. Briefly: Cell uptake of C6-labelled micelles. It counts as cell-based, human. Conditions: MDA-MB-231, 1 h and 4 h. An outline of the steps: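 Coumarin 6 was loaded into the polymer micelles by film dispersion. MDA-MB-231 cells were seeded overnight at 1×10^4 cells/well and given free C6 or C6-micelles; one group was pretreated with HA (10 mg/mL) for 0.5 h to block the receptor. After 1 h or 4 h at 37°C, cells were PBS-washed three times, paraformaldehyde-fixed for 10 min, DAPI-stained for 10 min at room temperature and viewed by fluorescence microscopy.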

Data set [4] relates to MDA-MB-231 tumor-bearing mice. Briefly: In vivo antitumor efficacy. Also noted: species or system BALB/c nude mice. The note with it: 5 mg/kg once every 3 days, 6 times, day 18. An outline of the steps:
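Female BALB/c nude mice aged 4–5 weeks carried subcutaneous MDA-MB-231 tumours. At about 100 mm3 they were randomised into 5 groups (n = 6): PBS, single drugs, combination or nanoparticles. From day 0, intravenous doses of 5 mg/kg were given every 3 days, 6 times in total. Tumour length and width were measured by caliper before each dose to calculate volume, and tumours were excised after the last dose.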

With `O=C(c1cc(Cc2n[nH]c(=O)c3ccccc23)ccc1F)N1CCN(C(=O)C2CC2)CC1` [OLA, Olaparib], the “toxicity to MDA-MB-231 cells (MTT)” value in the data set with MDA-MB-231 cells [1] is recorded as “low toxicity”. Also, in the data set on MDA-MB-231 cells [2], the “live/dead fluorescence (green living, red dead)” value is “no obvious red appearance”. Moreover, the “serum indicators of liver and renal function (AST, ALT, BUN, CRE) vs normal mice” value in the data set “In vivo safety” is given as “significantly increased”.
Consider `CCN(CC)c1ccc2cc(-c3nc4ccccc4s3)c(=O)oc2c1` [C6, coumarin 6], for which the “cellular uptake (green fluorescence of C6)” value in the data set on MDA-MB-231 cells [3] is “weak green fluorescence”.
For the compound `Cc1nc(Nc2ncc(C(=O)Nc3c(C)cccc3Cl)s2)cc(N2CCN(CCO)CC2)n1` [DAS, Dasatinib], the “tumor growth inhibition rate (TGI)” value in data set [4] was 49.83%.
